According to ChEMBL document CHEMBL5058577, “EUbOPEN Chemogenomics Library 2 (Multiplex)” (2022):

Test system: U2OS
Test: Multiplex assay against U2OS
Format: toxicity, cell-based
Conditions: human
In short: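 Values for tubulin, mitochondrial-mass and membrane-permeability phenotypes are per cents of cells with healthy nuclei. These cells were identified by CellPathfinder machine-learning gating of live cells that had been stained at seeding with Hoechst33342, BioTracker Green Microtubule Cytoskeleton Dye, MitoTracker Red and Annexin V Alexa Fluor 680 and imaged on a CQ1 microscope at 37°C and 5% CO2 after compound addition. The gating first set Hoechst high-intensity objects apart from normal cells, then split normal cells into healthy, pyknosed or fragmented nuclei, and pyknosed cells into mitotic or apoptotic.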

[1] = 12 h, 1 µM, compound concentration 1 uM, replicate 1
[2] = 12 h, 1 µM, compound concentration 1 uM, replicate 2
[3] = 12 h, 10 µM, compound concentration 10 uM, replicate 1
[4] = 12 h, 10 µM, compound concentration 10 uM, replicate 2
[5] = 24 h, 1 µM, compound concentration 1 uM, replicate 1
[6] = 24 h, 1 µM, compound concentration 1 uM, replicate 2
[7] = 24 h, 10 µM, compound concentration 10 uM, replicate 1
[8] = 24 h, 10 µM, compound concentration 10 uM, replicate 2
[9] = 48 h, 1 µM, compound concentration 1 uM, replicate 1
[10] = 48 h, 1 µM, compound concentration 1 uM, replicate 2
[11] = 48 h, 10 µM, compound concentration 10 uM, replicate 1
[12] = 48 h, 10 µM, compound concentration 10 uM, replicate 2

SMILES: CC(C)COc1ccc(CNC(=O)N(Cc2ccc(F)cc2)C2CCN(C)CC2)cc1 [PIMAVANSERIN]
- Population Apoptotic (%) [1]: 84%
- Population Fragmented Nuclei (%) [1]: 23%
- Population Healthy Nuclei (%) [1]: 67%
- Population Hoechst High Intensity Objects (%) [1]: 2%
- Population Membrane Permeable-Phenotype (%) [1]: 6%
- Population Mitochondria Different-Phenotype (%) [1]: 3%
- Population Mitotic Cells (%) [1]: 16%
- Population Normal (%) [1]: 97%
- Population Pyknosed Nuclei (%) [1]: 9%
- Population Tubulin-Different-Phenotype (%) [1]: 5%
- Total Cell Count [1]: 265
- Population Apoptotic (%) [2]: 100%
- Population Fragmented Nuclei (%) [2]: 11%
- Population Healthy Nuclei (%) [2]: 80%
- Population Hoechst High Intensity Objects (%) [2]: 0%
- Population Mitochondria Different-Phenotype (%) [2]: 4%
- Population Mitotic Cells (%) [2]: 0%
- Population Normal (%) [2]: 99%
- Population Pyknosed Nuclei (%) [2]: 7%
- Population Tubulin-Different-Phenotype (%) [2]: 6%
- Total Cell Count [2]: 136
- Population Apoptotic (%) [3]: 67%
- Population Fragmented Nuclei (%) [3]: 23%
- Population Healthy Nuclei (%) [3]: 48%
- Population Hoechst High Intensity Objects (%) [3]: 5%
- Population Membrane Permeable-Phenotype (%) [3]: 48%
- Population Mitochondria Different-Phenotype (%) [3]: 73%
- Population Mitotic Cells (%) [3]: 32%
- Population Normal (%) [3]: 94%
- Population Pyknosed Nuclei (%) [3]: 27%
- Population Tubulin-Different-Phenotype (%) [3]: 77%
- Total Cell Count [3]: 202
- Population Apoptotic (%) [4]: 71%
- Population Fragmented Nuclei (%) [4]: 18%
- Population Healthy Nuclei (%) [4]: 54%
- Population Hoechst High Intensity Objects (%) [4]: 4%
- Population Membrane Permeable-Phenotype (%) [4]: 26%
- Population Mitochondria Different-Phenotype (%) [4]: 70%
- Population Mitotic Cells (%) [4]: 28%
- Population Normal (%) [4]: 95%
- Population Pyknosed Nuclei (%) [4]: 26%
- Population Tubulin-Different-Phenotype (%) [4]: 52%
- Total Cell Count [4]: 124
- Population Apoptotic (%) [5]: 92%
- Population Fragmented Nuclei (%) [5]: 22%
- Population Healthy Nuclei (%) [5]: 67%
- Population Hoechst High Intensity Objects (%) [5]: 2%
- Population Membrane Permeable-Phenotype (%) [5]: 10%
- Population Mitochondria Different-Phenotype (%) [5]: 4%
- Population Mitotic Cells (%) [5]: 7%
- Population Normal (%) [5]: 97%
- Population Pyknosed Nuclei (%) [5]: 9%
- Population Tubulin-Different-Phenotype (%) [5]: 6%
- Total Cell Count [5]: 294
- Population Apoptotic (%) [6]: 78%
- Population Fragmented Nuclei (%) [6]: 11%
- Population Healthy Nuclei (%) [6]: 80%
- Population Hoechst High Intensity Objects (%) [6]: 1%
- Population Membrane Permeable-Phenotype (%) [6]: 11%
- Population Mitochondria Different-Phenotype (%) [6]: 8%
- Population Mitotic Cells (%) [6]: 21%
- Population Normal (%) [6]: 98%
- Population Pyknosed Nuclei (%) [6]: 8%
- Total Cell Count [6]: 163
- Population Apoptotic (%) [7]: 88%
- Population Fragmented Nuclei (%) [7]: 28%
- Population Healthy Nuclei (%) [7]: 40%
- Population Hoechst High Intensity Objects (%) [7]: 10%
- Population Membrane Permeable-Phenotype (%) [7]: 32%
- Population Mitochondria Different-Phenotype (%) [7]: 67%
- Population Mitotic Cells (%) [7]: 11%
- Population Normal (%) [7]: 89%
- Population Pyknosed Nuclei (%) [7]: 31%
- Population Tubulin-Different-Phenotype (%) [7]: 49%
- Total Cell Count [7]: 214
- Population Apoptotic (%) [8]: 79%
- Population Fragmented Nuclei (%) [8]: 16%
- Population Healthy Nuclei (%) [8]: 50%
- Population Hoechst High Intensity Objects (%) [8]: 3%
- Population Membrane Permeable-Phenotype (%) [8]: 30%
- Population Mitochondria Different-Phenotype (%) [8]: 75%
- Population Mitotic Cells (%) [8]: 20%
- Population Normal (%) [8]: 96%
- Population Pyknosed Nuclei (%) [8]: 33%
- Total Cell Count [8]: 135
- Population Apoptotic (%) [9]: 87%
- Population Fragmented Nuclei (%) [9]: 19%
- Population Healthy Nuclei (%) [9]: 68%
- Population Hoechst High Intensity Objects (%) [9]: 2%
- Population Membrane Permeable-Phenotype (%) [9]: 6%
- Population Mitochondria Different-Phenotype (%) [9]: 5%
- Population Mitotic Cells (%) [9]: 12%
- Population Normal (%) [9]: 97%
- Population Pyknosed Nuclei (%) [9]: 12%
- Population Tubulin-Different-Phenotype (%) [9]: 4%
- Total Cell Count [9]: 393
- Population Apoptotic (%) [10]: 92%
- Population Fragmented Nuclei (%) [10]: 12%
- Population Healthy Nuclei (%) [10]: 76%
- Population Hoechst High Intensity Objects (%) [10]: 1%
- Population Membrane Permeable-Phenotype (%) [10]: 5%
- Population Mitotic Cells (%) [10]: 7%
- Population Normal (%) [10]: 98%
- Population Pyknosed Nuclei (%) [10]: 11%
- Population Tubulin-Different-Phenotype (%) [10]: 2%
- Total Cell Count [10]: 234
- Population Apoptotic (%) [11]: 98%
- Population Fragmented Nuclei (%) [11]: 38%
- Population Healthy Nuclei (%) [11]: 19%
- Population Hoechst High Intensity Objects (%) [11]: 13%
- Population Membrane Permeable-Phenotype (%) [11]: 40%
- Population Mitochondria Different-Phenotype (%) [11]: 56%
- Population Mitotic Cells (%) [11]: 1%
- Population Normal (%) [11]: 86%
- Population Pyknosed Nuclei (%) [11]: 42%
- Population Tubulin-Different-Phenotype (%) [11]: 54%
- Total Cell Count [11]: 222
- Population Apoptotic (%) [12]: 95%
- Population Healthy Nuclei (%) [12]: 15%
- Population Hoechst High Intensity Objects (%) [12]: 8%
- Population Membrane Permeable-Phenotype (%) [12]: 66%
- Population Mitochondria Different-Phenotype (%) [12]: 80%
- Population Mitotic Cells (%) [12]: 4%
- Population Normal (%) [12]: 91%
- Population Pyknosed Nuclei (%) [12]: 45%
- Population Tubulin-Different-Phenotype (%) [12]: 71%
- Total Cell Count [12]: 146
